Assay results taken from PMC4788500 (Structure (London, England : 1993), 2015).
Changes are numbered by the printed parent chain. One block for each molecule: values may come before it.

Assays:
PLCδ1 PH domain = biological target: T1, PLCδ1 PH domain (Rattus norvegicus, UniProt P10688); experiment: Isothermal titration calorimetry, PLCδ1 PH domain; format: binding; details: read-out: dissociation constant (KD) by ITC; PBS, 25°C; three independent experiments
T1 sequence (P10688 11-140): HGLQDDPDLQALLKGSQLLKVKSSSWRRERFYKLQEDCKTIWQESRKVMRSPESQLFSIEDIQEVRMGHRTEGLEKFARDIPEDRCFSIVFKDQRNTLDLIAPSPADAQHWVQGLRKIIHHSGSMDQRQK

PdZA = experiment: Displacement of PdZA from PtdSer/PtdIns; format: binding; details: vesicles with 5 or 12.5 µM PtdIns(4,5)P2, 15% PtdSer
[1] = biological target: T2, ASAP1 PH domain, lysine 355 mutant (Mus musculus, UniProt Q9QWY8, K355N); experiment: diC4-PtdIns; format: binding; details: atypical-site mutant
T2 sequence (Q9QWY8 325-451 K355N): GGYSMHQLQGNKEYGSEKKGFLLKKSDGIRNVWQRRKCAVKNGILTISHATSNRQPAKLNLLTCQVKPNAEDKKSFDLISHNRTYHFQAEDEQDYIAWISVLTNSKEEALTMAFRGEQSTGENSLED
How it was run: (§1)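 ASAP1 PH domain, wild-type or site-directed mutant, is used at 1 µM and mixed with varying diC4-PtdIns(4,5)P2 in 20 mM HEPES pH 7.4, 100 mM NaCl. Tryptophan fluorescence spectra are recorded with excitation at 280 nm and emission at 310–450 nm. Signal is normalized to fluorescence without diC4-PtdIns(4,5)P2 and plotted against lipid concentration.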

[2] = biological target: T3, ASAP1 PH domain, arginine 360 mutant (Mus musculus, UniProt Q9QWY8, R360Q); experiment: diC4-PtdIns; format: binding; details: canonical-site mutant
T3 sequence (Q9QWY8 325-451 R360Q): T2 sequence (Q9QWY8 325-451 K355N) with N31K, R36Q
How it was run: as §1

ASAP1 [3] = biological target: T4, ASAP1 (Mus musculus, UniProt Q9QWY8); details: cited from earlier work
T4 sequence (Q9QWY8 325-724): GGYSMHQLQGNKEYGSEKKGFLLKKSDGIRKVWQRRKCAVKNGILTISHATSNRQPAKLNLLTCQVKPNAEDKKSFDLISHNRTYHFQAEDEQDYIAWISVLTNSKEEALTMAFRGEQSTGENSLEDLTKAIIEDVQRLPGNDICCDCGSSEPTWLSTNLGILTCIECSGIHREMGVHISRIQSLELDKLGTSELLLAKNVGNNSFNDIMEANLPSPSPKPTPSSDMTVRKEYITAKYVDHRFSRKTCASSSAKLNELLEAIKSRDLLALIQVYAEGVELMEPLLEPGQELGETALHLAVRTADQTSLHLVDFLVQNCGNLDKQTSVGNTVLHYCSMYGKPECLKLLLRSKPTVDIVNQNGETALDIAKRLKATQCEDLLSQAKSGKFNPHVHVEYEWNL

ASAP1 [4] = biological target: T4, ASAP1; experiment: Anionic phospholipid dependence of ASAP1; format: biochemical; details: LUVs; from C50 values
How it was run: (§2)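 Construct is PZA, the PH–Arf GAP–ankyrin repeat fragment of ASAP1, prepared as previously described. It is titrated into reactions with myrArf1·GTP as substrate and LUVs of the indicated lipid composition (e.g. 15% PtdSer, 10% PtdIns(4,5)P2, or both). Reactions run 3 min. Percent of Arf-bound GTP hydrolyzed is plotted against PZA concentration. C50 is the PZA concentration giving 50% hydrolysis, estimated from three experiments.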

myrArf1·GTP = format: biochemical; details: absence of anionic phospholipid
How it was run: as §2

Molecule: O=P(O)(O)O[C@@H]1[C@H](O)[C@H](O)[C@@H](OP(=O)(O)O)[C@H](OP(=O)(O)O)[C@H]1O [Ins(1,4,5)P3, inositol 1,4,5-trisphosphate]
Kd (PLCδ1 PH domain): 180 ± 30 nM | Ins(1,4,5)P3 concentration displacing half of the protein from LUVs (PdZA): less than half the PtdIns(4,5)P2 concentration

Molecule: Phosphatidylinositol 4,5-bisphosphate [PtdIns(4,5)P2]
increase of GAP activity compared with PtdSer alone (ASAP1 [4]): ~1,500 fold | increase of GAP activity compared with no anionic lipid (ASAP1 [4]): approximately 20,000 fold | increase of ASAP1 enzymatic activity on binding to the PH domain (ASAP1 [3]; ref Kam et al., 2000): approximately 10,000 fold

B1: Wild-type: His10-[325–724]ASAP1: fragment of ASAP1 comprising the PH, Arf GAP, and Ankyrin repeat domains (protein, UniProt Q9ULH1 325-724, looked up, fragment)
chain: SEKKGYLLKKSDGIRKVWQRRKCSVKNGILTISHATSNRQPAKLNLLTCQVKPNAEDKKSFDLISHNRTYHFQAEDEQDYVAWISVLTNSKEEALTMAFRGEQSAGENSLEDLTKAIIEDVQRLPGNDICCDCGSSEPTWLSTNLGILTCIECSGIHREMGVHISRIQSLELDKLGTSELLLAKNVGNNSFNDIMEANLPSPSPKPTPSSDMTVRKEYITAKYVDHRFSRKTCSTSSAKLNELLEAIKSRDLLALIQVYAEGVELMEPLLEPGQELGETALHLAVRTADQTSLHLVDFLVQNCGNLDKQTALGNTVLHYCSMYSKPECLKLLLRSKPTVDIVNQAGETALDIAKRLKATQCEDLLSQAKSGKFNPHVHVEYEWNLRQEEIDESDDDLDDK
modifications: His10 tag
amount of ASAP1 necessary to hydrolyze 50% of the GTP bound to Arf (C50) (myrArf1·GTP): 1 µM

More lines, main results first:

binding compared with wild-type protein (tryptophan fluorescence) [1]: no effect on binding | binding compared with wild-type protein (tryptophan fluorescence) [2]: reduced binding
Molecule: CCCC(=O)OC[C@H](COP(=O)(O)O[C@@H]1[C@H](O)[C@H](O)[C@@H](OP(=O)(O)O)[C@H](OP(=O)(O)O)[C@H]1O)OC(=O)CCC [diC4-PtdIns(4,5)P2, dibutyryl PtdIns(4,5)P2]
increase of ASAP1 activity at saturating concentrations (ASAP1 [3]; soluble lipid, no bilayer, ref Che et al., 2005): 2- to 4 fold

increase of GAP activity compared with no anionic lipid (ASAP1 [4]): 15 fold
Molecule: phosphatidylserine [PtdSer]
